Drawing on ChEMBL document CHEMBL1255247, “Induction of L1 and L2 beta-lactamases of Stenotrophomonas maltophilia” (2008), this text covers MIC, Activity and Ratio for 12 compounds.

In assay [1] the test system is Stenotrophomonas maltophilia. The assay is described as follows: Antibacterial activity against Stenotrophomonas maltophilia isolate KJ by Etest. It counts as functional.
For assay [2], the system named is Stenotrophomonas maltophilia. In words: Antibacterial activity against Stenotrophomonas maltophilia isolate KJ deficient in L1 beta lactamase gene by Etest. It counts as functional.
Assay [3] has as its system Stenotrophomonas maltophilia. The assay is described as follows: Antibacterial activity against Stenotrophomonas maltophilia isolate KJ deficient in L2 beta lactamase gene by Etest. It counts as functional.
For assay [4], the system named is Stenotrophomonas maltophilia. In words: Induction of xylE gene expression in Stenotrophomonas maltophilia isolate KJ deficient in L1 beta lactamase gene assessed maximum catechol 2,3-dioxygenase activity at 50 ug/ml after 3 hrs. It counts as functional, organism-based. The essentials:
(§1)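 xylE (catechol 2,3-dioxygenase) reporter induction in the L1 or L2 knockout of strain KJ. Overnight cultures were diluted to OD450 0.15 and grown 0.5 h at 37°C, then exposed to β-lactam inducer (default 50 μg/ml, 2.5 h). C23O activity was read in intact cells with OD450. 1 U = 1 nmol substrate/min; specific activity is U per A450 unit. Each experiment was run ≥3 times.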

In assay [5] the test system is Stenotrophomonas maltophilia. In words: Induction of xylE gene expression in Stenotrophomonas maltophilia isolate KJ deficient in L2 beta lactamase gene assessed maximum catechol 2,3-dioxygenase activity at 50 ug/ml after 2.5 hrs. It counts as functional, organism-based. An outline of the steps: as §1
Assay [6] relates to Stenotrophomonas maltophilia. In words: Induction of xylE gene expression in Stenotrophomonas maltophilia isolate KJ deficient in L1 beta lactamase gene assessed maximum catechol 2,3-dioxygenase activity at 1 ug/ml. The assay is classed as functional, organism-based. The essentials: as §1
Assay [7] relates to Stenotrophomonas maltophilia. The assay is described as follows: Induction of xylE gene expression in Stenotrophomonas maltophilia isolate KJ deficient in L2 beta lactamase gene assessed maximum catechol 2,3-dioxygenase activity at 1 ug/ml. The assay is classed as functional, organism-based. The essentials:
as §1

Assay [8] relates to Stenotrophomonas maltophilia. The assay is described as follows: Antibacterial activity against Stenotrophomonas maltophilia isolate KJ deficient in L1 beta lactamase gene at 50 ug/ml. The assay is classed as functional, organism-based.
In assay [9] the test system is Stenotrophomonas maltophilia. The assay is described as follows: Antibacterial activity against Stenotrophomonas maltophilia isolate KJ deficient in L2 beta lactamase gene at 50 ug/ml. The assay is classed as functional, organism-based.
For assay [10], the system named is Stenotrophomonas maltophilia. The assay is described as follows: Ratio of induction of xylE gene expression in Stenotrophomonas maltophilia isolate KJ deficient in L1 beta lactamase gene to induction of xylE gene expression in Stenotrophomonas maltophilia isolate KJ deficient in L2 beta lactamase gene assessed as catechol 2,3-dioxygenase activity at 50 ug/ml. The assay is classed as functional.

For assay [11], the system named is Stenotrophomonas maltophilia. In words: Antibacterial activity against Stenotrophomonas maltophilia isolate KJ deficient in L2 beta lactamase gene at 8 ug/ml. It counts as functional, organism-based.
The test system of assay [12] is Stenotrophomonas maltophilia. The assay is described as follows: Ratio of induction of xylE gene expression in Stenotrophomonas maltophilia isolate KJ deficient in L1 beta lactamase gene to induction of xylE gene expression in Stenotrophomonas maltophilia isolate KJ deficient in L2 beta lactamase gene assessed as catechol 2,3-dioxygenase activity at 8 ug/ml. The assay is classed as functional. An outline of the steps: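 xylE reporter (C23O) assay in L1- or L2-knockout mutants of strain KJ. Overnight cultures diluted to OD450 0.15 and grown 0.5 h at 37°C, then exposed to β-lactam inducer, by default for 2.5 h. C23O activity measured in intact cells with OD450 recorded. Specific activity is nmol substrate converted/min per A450 unit. At least three repeats.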

Assay [13] deals with Stenotrophomonas maltophilia. In words: Antibacterial activity against Stenotrophomonas maltophilia isolate KJ deficient in L1 beta lactamase gene at 16 ug/ml. It counts as functional, organism-based.
Assay [14] deals with Stenotrophomonas maltophilia. In words: Ratio of induction of xylE gene expression in Stenotrophomonas maltophilia isolate KJ deficient in L1 beta lactamase gene to induction of xylE gene expression in Stenotrophomonas maltophilia isolate KJ deficient in L2 beta lactamase gene assessed as catechol 2,3-dioxygenase activity at 16 ug/ml. The assay is classed as functional.

Structures are written as SMILES. Values after ≈ are worked out from the molar mass of the structure shown. Active and inactive are the calls of the source. The calls are words filed in the database; no cut-off is given here.

For orientation: MIC means the lowest concentration that inhibits growth of the organism. For `CO/N=C(\C(=O)N[C@@H]1C(=O)N2C(C(=O)O)=C(COC(N)=O)CS[C@H]12)c1ccco1` [CEFUROXIME], the minimum inhibitory concentration (MIC) in [1] is 2050 µg/mL (≈ 4830 µM); in assay [2], 1020 µg/mL (≈ 2410 µM); in assay [3], 1020 µg/mL (≈ 2410 µM). In addition, the outcome in assay [4], in assay [5], in assay [6] and in assay [7] was Active. In addition, the result in assay [8] and in [9] was inactive. The Ratio in assay [10] was determined as 2.4.

Take `C[C@H]1[C@H](NC(=O)/C(=N\OC(C)(C)C(=O)O)c2csc(N)n2)C(=O)N1S(=O)(=O)O` [AZTREONAM]: the MIC in [1] and in assay [2] was over 2050 µg/mL in each case. Also, in assay [11], the outcome was Active. Also, the Ratio in assay [12] was 7.9.

For `CCN1CCN(C(=O)N[C@@H](C(=O)N[C@@H]2C(=O)N3C(C(=O)O)=C(CSc4nnnn4C)CS[C@H]23)c2ccc(O)cc2)C(=O)C1=O` [CEFOPERAZONE], the MIC in assay [1] was 128 µg/mL (≈ 198 µM); in assay [2] it was 32 µg/mL (≈ 49.6 µM); in [3] it was 64 µg/mL (≈ 99.1 µM). Further, in [13], the result was Active. For the same compound, the Ratio in assay [14] is given as 1.4.

Take `CO/N=C(\C(=O)N[C@@H]1C(=O)N2C(C(=O)O)=C(CSc3nc(=O)c(O)nn3C)CS[C@H]12)c1csc(N)n1` [CEFTRIAXONE]: the results for the MIC in [1], in [2] and in assay [3] were 256 µg/mL (≈ 462 µM), 128 µg/mL (≈ 231 µM) and 128 µg/mL (≈ 231 µM), respectively. Moreover, the result in assay [8] and in assay [9] was inactive. For the same compound, the Ratio in [10] was found to be 5.5.

For `CO/N=C(\C(=O)N[C@@H]1C(=O)N2C(C(=O)O)=C(COC(C)=O)CS[C@H]12)c1csc(N)n1` [CEFOTAXIME], the minimum inhibitory concentration (MIC) in assay [1] was determined as 256 µg/mL (≈ 562 µM); in [2] it was 128 µg/mL (≈ 281 µM); in [3], 128 µg/mL (≈ 281 µM). In addition, the outcome in [8] and in assay [9] was inactive. In addition, the Ratio in [10] is recorded as 3.2.

Consider `CCN1CCN(C(=O)N[C@@H](C(=O)N[C@@H]2C(=O)N3[C@@H]2SC(C)(C)[C@@H]3C(=O)O)c2ccccc2)C(=O)C1=O` [PIPERACILLIN], for which the figures for the MIC in assay [1], in [2] and in [3] were 1020 µg/mL (≈ 1980 µM), 256 µg/mL (≈ 495 µM) and 512 µg/mL (≈ 989 µM), respectively. For the same compound, the outcome in assay [8] and in assay [9] was inactive. The Ratio in assay [10] was found to be 1.7.

For the compound `C[C@@H](O)[C@H]1C(=O)N2C(C(=O)O)=C(SCCNC=N)C[C@H]12` [IMIPENEM ANHYDROUS], the MIC is over 32 µg/mL in [1], 8 µg/mL (≈ 26.7 µM) in assay [2] and over 32 µg/mL in [3].

As for `CO[C@@]1(NC(=O)Cc2cccs2)C(=O)N2C(C(=O)O)=C(COC(N)=O)CS[C@@H]21` [CEFOXITIN], the results for the MIC in assay [1], in assay [2] and in assay [3] were 1020 µg/mL (≈ 2400 µM), 128 µg/mL (≈ 299 µM) and 1020 µg/mL (≈ 2400 µM), respectively. The result in assay [8] and in assay [9] was inactive. Besides, the Ratio in assay [10] is recorded as 0.2.

As for `CC1(C)S[C@@H]2[C@H](NC(=O)[C@H](N)c3ccccc3)C(=O)N2[C@H]1C(=O)O` [AMPICILLIN], the MIC in [1], in assay [2] and in [3] was over 2050 µg/mL in each case. Moreover, the result in assay [8] and in assay [9] was inactive. Moreover, the Ratio in assay [10] stood at 0.9.

`C[C@@H](O)[C@H]1C(=O)N2C(C(=O)O)=C(S[C@@H]3CN[C@H](C(=O)N(C)C)C3)[C@H](C)[C@H]12` [MEROPENEM]: the MIC in [1] is over 32 µg/mL; in assay [2] it was 0.5 µg/mL (≈ 1.3 µM); in assay [3], over 32 µg/mL.

In the case of `CO/N=C(\C(=O)N[C@@H]1C(=O)N2C(C(=O)[O-])=C(C[N+]3(C)CCCC3)CS[C@H]12)c1csc(N)n1` [CEFEPIME], the values for the MIC in assay [1], in assay [2] and in assay [3] were 64 µg/mL (≈ 133 µM), 64 µg/mL (≈ 133 µM) and 4 µg/mL (≈ 8.32 µM), respectively.

Turning to `CC1(C)S[C@@H]2[C@H](NC(=O)C(C(=O)O)c3ccccc3)C(=O)N2[C@H]1C(=O)O` (some centres undefined) [CARBENICILLIN], the figures for the MIC in assay [1], in [2] and in [3] were 1020 µg/mL (≈ 2710 µM), 1020 µg/mL (≈ 2710 µM) and 64 µg/mL (≈ 169 µM), respectively. In addition, the result in assay [8] and in [9] was inactive. The Ratio in assay [10] is 3.4.
